Key:
[1] = Half life in pH 7.4 phosphate buffer at 5 uM by HPLC method; assay type: physicochemical
Procedure, shortened: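 Compound dissolved at 5 µM in phosphate buffer (pH 1.2, 6.8 or 7.4), held at 37 °C for 24 h. Aliquots taken at intervals and analysed by HPLC. t1/2 = 0.693/k from linear regression of pseudo-first-order kinetics.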

[2] = Terminal half-life in Wistar rat at 50 mg/kg, po administered as single dose by UPLC-MS/MS method; assay type: ADME, organism-based; conditions: in vivo, read-out: beta t1/2 (converted)
Procedure, shortened: (§1)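 Wistar rats, six per group, single oral dose equivalent to 50 mg/kg gemcitabine; separate group given gemcitabine iv at 7.5 mg/kg. Oral sampling at 5, 10, 15, 30 min and 1, 2, 4, 6, 8, 12, 24 h; iv at 15, 30 min and 2, 4, 8, 12, 24 h. Blood into THU-pretreated heparinized tubes, centrifuged 3000 × g 15 min, plasma at -80 °C. Prodrug and gemcitabine quantified by UPLC-MS/MS. F = AUCpo×Div/AUCiv/Dpo×100%.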

Mus musculus [3] = test: Toxicity in Kunming mouse assessed as […] degeneration in hepatocytes at 102 mg/kg, po administered once daily for 14 days by hematoxylin/eosin staining based optical microscopic analysis; assay type: organism-based; conditions: in vivo, 336 h
Procedure, shortened: (§2)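 Kunming mice, four per group, dosed orally once daily for 14 days with 102 mg/kg or saline control; body weight recorded every other day. Heart, liver, spleen, lung and kidney fixed in 10% buffered formalin, paraffin-embedded, sectioned, stained with hematoxylin and eosin, and examined by optical microscopy.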

Caco-2 = test: Cytotoxicity against human Caco2 cells assessed as decrease in cell viability after 48 hrs by MTT assay; assay type: functional, cell-based; conditions: Caco-2, 48 h
Procedure, shortened: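 BxPC-3 and Caco-2 cells exposed to compounds for 48 h. Viability read by MTT assay kit. IC50 calculated from dose-response.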

Mus musculus [4] = test: Toxicity in Kunming mouse assessed as […] degeneration in cardiac muscle at 102 mg/kg, po administered once daily for 14 days by hematoxylin/eosin staining based optical microscopic analysis; assay type: organism-based; conditions: in vivo, 336 h; procedure, shortened: as §2
Rattus norvegicus = test: AUC (0 to 24 hrs) in Wistar rat at 50 mg/kg, po administered as single dose by UPLC-MS/MS method; assay type: ADME, organism-based; parameters: dose 50 mg/kg, time < 24 hr, route oral; conditions: in vivo; procedure, shortened: as §1
Mus musculus [5] = test: Toxicity in Kunming mouse assessed as […] degeneration in kidney at 102 mg/kg, po administered once daily for 14 days by hematoxylin/eosin staining based optical microscopic analysis; assay type: organism-based; conditions: in vivo, 336 h; procedure, shortened: as §2
Lung = test: Drug uptake in mouse lung at 102 mg/kg, po administered as single dose at 0.5 hrs post dose; assay type: ADME, organism-based; conditions: in vivo
Procedure, shortened: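 Mice, three per time point, single oral dose of 102 mg/kg (equivalent to 50 mg/kg gemcitabine). Heart, liver, spleen, lung, kidney and brain collected at 0.16, 0.5 and 2 h, rinsed in saline. 0.3 g tissue homogenized 1 min in 1 mL saline, spun 13,000 rpm 4 °C 5 min. Gemcitabine measured in supernatant.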

C[N+](C)(C)CC(CC(=O)[O-])OC(=O)CCCCC(=O)Nc1ccn([C@@H]2O[C@H](CO)[C@@H](O)C2(F)F)c(=O)n1 (stereo partly drawn)
half-life at 5 µM [1]: 45.8 h
half-life [2]: 6.8 h
Activity (Mus musculus [3]): Non-Toxic
IC50 (Caco-2): 40.9 µM
Activity (Mus musculus [4]): Non-Toxic
AUC (Rattus norvegicus): 24300 ng·h/mL
Activity (Mus musculus [5]): Non-Toxic
Drug uptake (Lung): Active
